Screening data as filed in PubChem.
Compounds with a hit are over-represented: about 2% of the library has one in this group of screens.
Rpn11 inh – Rpn11 (human) deubiquitinase inhibition. O00487. human 26S proteasome, Ub4-pepOG fluorescence polarization; 20S core pre-blocked with epoxomicin. inhibition, % at 20 µM. 0.59% of 360,000 active;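 active = inhibition at 20 µM, scaled to each plate's controls, above about 33%, limit read from the data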
SENP1 FRET inh – SENP1 (human) catalytic domain inhibition | 0.21% of 360,000 active | recombinant SENP1 catalytic domain, CyPet-SUMO1-YPet FRET cleavage | inhibition, % at 10 µM | Q9P0U3;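 active = inhibition at least 30% at 10 µM, raw YFP signal under a set limit, fluorescence ratio 0.5 to 1.5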
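Material: hSENP1 catalytic domain, recombinant; medium: Tris pH 8 with BME, BSA, NP40 and catalase; compound: single concentration of 10 µM compound, 0.5% DMSO final; technique: FRET read of cyan and yellow fluorescence; timing: 50 min enzyme reaction, room temperature, light-protected; reagent: SFCypet-SUMO1-SFYpet substrate at 25 nM; control set: no-enzyme low, enzyme-DMSO high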
CSN inh – inhibitors of human CSN-mediated cullin deneddylation. AID 651999. 0.38% of 360,000 active. inhibition, % at 12.5 µM. Purified CSN, SCF-Nedd8-OG deneddylation, fluorescence polarization. Q92905;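 active = pattern-corrected inhibition above about 35%, with an unprinted fluorescence ratio check between 0.5 and 1.5, limit read from the data, passing the limit was not always enough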
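Assay system: purified human Csn5 enzyme expressed in HEK293T cells; Input: 0.24 nM Csn5 enzyme, final concentration; Reagent: 10 nM SCFSkp2-Nedd8OG; Compound dosing: 12.5 µM single point; Times: reaction 90 min, room temperature; Technique: fluorescence polarization readout.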
TPT1 inh – blocks Candida albicans tRNA 2'-phosphotransferase; inhibition, % at 5 µM; 0.81% of 300,000 active; AID 1962; recombinant caTPT1, FP RNA substrate dephosphorylation;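 active = inhibition above the mean of all tested compounds plus 3 SD, set per screening campaign, cut at about 24% in these data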
HNF4A DNA FP – change in binding of human HNF4 alpha to DNA | 0.3% of 360,000 active | HNF4a-FITC DNA binding, fluorescence polarization, 1 h | P41235 | AID 1224865 | activity change, % at 10 µM; in the data active = activity change above about 30%, passing the limit was not always enough
Target sequence (P41235 whole entry, looked up): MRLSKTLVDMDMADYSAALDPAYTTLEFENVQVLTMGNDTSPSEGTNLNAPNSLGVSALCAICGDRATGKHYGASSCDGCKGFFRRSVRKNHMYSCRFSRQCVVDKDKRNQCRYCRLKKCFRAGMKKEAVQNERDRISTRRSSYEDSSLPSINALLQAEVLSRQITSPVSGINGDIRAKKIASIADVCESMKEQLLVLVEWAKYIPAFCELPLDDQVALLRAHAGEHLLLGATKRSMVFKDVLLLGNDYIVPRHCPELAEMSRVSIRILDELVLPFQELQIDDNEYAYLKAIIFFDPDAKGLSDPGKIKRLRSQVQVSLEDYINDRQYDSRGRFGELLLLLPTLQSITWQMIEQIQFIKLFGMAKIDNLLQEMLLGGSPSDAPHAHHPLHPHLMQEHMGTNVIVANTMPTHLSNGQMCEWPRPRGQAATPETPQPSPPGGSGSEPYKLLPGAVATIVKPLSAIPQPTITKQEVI
ATG4B inh – inhibitors of human ATG4B cysteine protease; ATG4B cleavage of LC3-PLA2, NBD-HPC fluorescence, 1 h; AID 504462; inhibition, % at 8.33 µM; 0.51% of 340,000 active; in the data active = inhibition above about 40%
TPT1 inh confirm – TPT1 (C. albicans) inhibition, confirmation | 74% of 2,400 active | shares compounds with TPT1 inh | recombinant caTPT1, fluorescence polarization, RNase T1 coupled | inhibition, % at 5 µM | AID 2149;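 active = inhibition above the primary screen limit, the mean inhibition of all tested compounds plus 3 SD, cut at about 25% in these data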
RNase T1 inh – blocks Aspergillus oryzae RNase T1, a TPT1 counter-screen. shares compounds with TPT1 inh. 83% of 2,400 active. inhibition, % at 5 µM. RNase T1 cleavage, fluorescence polarization, 1536-well;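 active = inhibition above the solvent-only control well mean plus 3 SD, limit set per screening run, cut at about 23% in these data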;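 note: inhibitors block cleavage so intact labeled substrate keeps polarization high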
Target sequence (P00651 whole entry, looked up): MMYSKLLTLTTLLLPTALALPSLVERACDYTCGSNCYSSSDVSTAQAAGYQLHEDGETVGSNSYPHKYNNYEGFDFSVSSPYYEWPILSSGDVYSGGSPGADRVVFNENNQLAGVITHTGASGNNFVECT
Hits are given with their value; - = inactive; . = no result shown; ! = repeats disagree.

SMILES	Rpn11 inh	SENP1 FRET inh	CSN inh	TPT1 inh	HNF4A DNA FP	ATG4B inh	others
CCCCn1c(=O)c(C=Nc2cccnc2Cl)c(O)n(CCCCl)c1=O	-	-	-	30	-	-	TPT1 inh confirm=-;RNase T1 inh=-
CCOC(=O)[C@]1(C#N)[C@@H]2C=CC(C(N)=O)=CN2[C@@H](C(N)=O)[C@@H]1c1ccc(F)cc1	-	-	-	-	-	48
O=C1CC(=O)N(Cc2ccccc2)C(=O)N1	-	-	-	.	-	-
C[C@@H]1CN([C@@H](C)CO)C(=O)CCCn2nncc2CO[C@H]1CN(C)C(=O)Oc1ccc2ccccc2c1	-	-	-	.	-	.
COc1ccc2[nH]cc(C3=CCNCC3)c2c1	.	.	.	52	.	.	TPT1 inh confirm=61;RNase T1 inh=72
CCn1nc(-c2cccs2)nc2c(=O)n(C)c(=O)nc1-2	-	44	63	.	100	86
CCn1c(O)c(C(=O)CC2NCCc3ccccc32)c(=O)n(CC)c1=S (configuration not stated)	110	-	-	62	-	-	TPT1 inh confirm=56;RNase T1 inh=68
Cc1ccccc1N1CCN(C2CCCN(C(=O)Cc3c(C)noc3C)C2)CC1 (configuration not stated)	-	-	-	-	-	-
CCOC(=O)c1cncn1[C@@H](C)c1ccccc1	-	-	-	-	.	-
O=c1[nH]c(=O)n(C2CCCCC2)c(O)c1C=Nc1ccc(N2CCOCC2)cc1	-	-	-	-	-	-
Cc1ccc(/C=C2/C(=O)NC(=O)N(CCc3ccc(F)cc3)C2=O)o1	-	-	-	27	-	-	TPT1 inh confirm=-;RNase T1 inh=-
O=C1NC(=O)N(c2ccccc2)C(=O)/C1=C/c1ccoc1	-	-	44	113	-	-	TPT1 inh confirm=60;RNase T1 inh=74
O=[N+]([O-])/C=C/c1c(Cl)cccc1Cl	-	-	-	.	-	-
CCN1C(=O)C(=C/C=C/c2ccco2)C(=O)N(CC)C1=S	.	-	-	81	-	-	TPT1 inh confirm=100;RNase T1 inh=104
O=C1CC(=O)N(Cc2ccccc2)C(=O)N1Cc1ccccc1	.	-	36	.	52	-
CCCNC(=O)c1c(N)n(CC2CCCO2)c2nc3ccccc3nc12 (configuration not stated)	-	-	40	-	-	-
CCCCCCn1c(O)c(C=NCCCn2ccnc2)c(=O)[nH]c1=O	.	-	53	134	67	-	TPT1 inh confirm=73;RNase T1 inh=89
Cn1cc(C=C(C#N)C#N)c2ccccc21	.	-	36	-	-	-
O=P1(NCCCl)OCCCN1CCCl (configuration not stated)	-	-	-	-	-	-
Cc1cc(C=C(C#N)C#N)ccc1N1CCCC1	-	-	-	126	-	-	TPT1 inh confirm=120;RNase T1 inh=139
Cc1ccc(N2C(=O)NC(=O)/C(=C/c3cnc(-c4ccccc4)nc3)C2=O)cc1C	-	-	-	25	-	-	TPT1 inh confirm=-;RNase T1 inh=-
COCCCn1c(N)c(C(=O)NCCC(C)C)c2nc3ccccc3nc21	-	-	37	-	-	-
O=C1CC(=O)N(c2ccccc2F)C(=O)N1	-	-	-	-	-	-
Cc1cccc(N2C(=O)NC(=O)/C(=C\c3cnc(-c4ccccc4)nc3)C2=O)c1	-	-	-	-	-	-
C#CCOC(=O)C1=CCCN(C)C1	-	-	-	-	-	-
SMILES	Rpn11 inh	SENP1 FRET inh	CSN inh	TPT1 inh	HNF4A DNA FP	ATG4B inh	others
O=c1[nH]c(=O)n(-c2ccccc2)c(O)c1/C=C/C=Nc1ccccc1	.	-	-	157	-	-	TPT1 inh confirm=166;RNase T1 inh=160
COC(=O)C1=C(c2c(C)noc2C)C[C@@H]2CC[C@H]1N2C(=O)NC1Cc2ccccc2C1	-	-	-	.	-	-
CCOC(=O)[C@@]1(C#N)[C@@H]2C=CC(C(N)=O)=CN2[C@@H](C(N)=O)[C@@H]1c1cccc(Cl)c1	-	-	-	-	-	94
c1ccc2c(c1)CNCc1cnnn1-2	-	-	-	.	-	-
NC(Cc1cc(O)c(O)cc1O)C(=O)O (configuration not stated)	.	.	.	31	.	.
Cc1cc(Br)ccc1N1C(=O)CC(=O)NC1=O	-	-	-	24	-	-	TPT1 inh confirm=-;RNase T1 inh=-
O=C1NC(=S)N(c2ccc(F)cc2)C(=O)/C1=C/c1ccccc1O	-	-	-	-	-	-
CCCCn1c(=O)c(C(=O)Nc2ccccc2C)c(O)c2ccccc21	-	-	-	-	39	-
CN1C(=O)/C(=C/c2cccn2-c2ccc3ccccc3c2)C(=O)NC1=S	-	-	-	38	-	-	TPT1 inh confirm=-;RNase T1 inh=-
COC(=O)C1=Nc2ccccc2/C1=C\c1c(O)n(-c2ccc(Br)cc2)c(=O)[nH]c1=O	-	-	-	27	-	-	TPT1 inh confirm=33;RNase T1 inh=44
O=C(Cn1ncc2c3ccccc3n(Cc3cccc(Cl)c3)c2c1=O)N1CCC2(CC1)OCCO2	-	-	-	114	-	-	TPT1 inh confirm=64;RNase T1 inh=69
CCC1(c2ccc(C)cc2)C(=O)NC(=S)NC1=O	-	-	-	.	-	.
Cc1ccc(-n2c(O)c(/C=C/C=Nc3ccccc3)c(=O)[nH]c2=O)cc1	-	-	-	134	71	-	TPT1 inh confirm=51;RNase T1 inh=48
CCn1c(O)c(/C=N/N2CCOCC2)c(=O)n(CC)c1=S	-	-	-	-	-	-
Cc1ccc2c(c1N)C(=O)c1ccccc1C2=O	-	53	-	.	-	-
N#Cc1ccc(Cn2cc(C=O)c3ccccc32)cc1	-	-	-	-	-	-
COC(=O)C1=C(c2ccc(OC(F)(F)F)cc2)C[C@@H]2CC[C@H]1N2C(=O)NC1CCCCC1	-	-	-	.	-	-
COc1ccc(CN2Cc3cnnn3-c3ccccc3C2C)cc1 (configuration not stated)	-	-	-	.	-	-
COC(=O)C1=Nc2ccccc2/C1=C\c1c(O)n(-c2ccc(OC)cc2)c(=O)[nH]c1=O	-	-	-	-	-	-
CCOC(=O)[C@@]1(C#N)C(c2ccc(Cl)c(Cl)c2)[C@H](C(N)=O)N2C=C(C(C)=O)C=C[C@H]21 (some centres not stated)	-	-	-	-	-	-
COC1=CC(=O)OC(CCc2ccc3c(c2)OCO3)C1 (configuration not stated)	-	-	-	.	-	-
CCN(CC)CCC(=O)O[C@H]1CC[C@]2(C)C3CC[C@@]4(C)C(CC[C@]4(C)O)C3CC[C@H]2C1 (some centres not stated)	-	-	-	.	-	-
CC(=O)N[C@@H]1CC[C@@]2(O)[C@H]3Cc4ccc(O)c5c4[C@@]2(CCN3CC2CC2)[C@@H]1O5	-	-	-	.	-	-
